# From ChEMBL document CHEMBL5058577, “EUbOPEN Chemogenomics Library 2 (Multiplex)” (2022)
# Tested on: U2OS
# Assay: Multiplex assay against U2OS
# Assay type: toxicity, cell-based
# Details: human
# In short: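 At seeding, live cells were stained with Hoechst33342, BioTracker Green Microtubule Cytoskeleton Dye, MitoTracker Red and Annexin V Alexa Fluor 680. After compound addition they were imaged on a CQ1 microscope at 37°C and 5% CO2, and CellPathfinder machine-learning gating sorted them into Hoechst high-intensity objects or normal cells, with normal cells further split into healthy, pyknosed or fragmented nuclei and pyknosed cells into mitotic or apoptotic. Tubulin, mitochondrial-mass and membrane-permeability phenotypes are given as per cents of cells with healthy nuclei.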
# [1] = 12 h, 1 µM, compound concentration 1 uM, replicate 1
# [2] = 12 h, 1 µM, compound concentration 1 uM, replicate 2
# [3] = 12 h, 10 µM, compound concentration 10 uM, replicate 1
# [4] = 12 h, 10 µM, compound concentration 10 uM, replicate 2
# [5] = 24 h, 1 µM, compound concentration 1 uM, replicate 1
# [6] = 24 h, 1 µM, compound concentration 1 uM, replicate 2
# [7] = 24 h, 10 µM, compound concentration 10 uM, replicate 1
# [8] = 24 h, 10 µM, compound concentration 10 uM, replicate 2
# [9] = 48 h, 1 µM, compound concentration 1 uM, replicate 1
# [10] = 48 h, 1 µM, compound concentration 1 uM, replicate 2
# [11] = 48 h, 10 µM, compound concentration 10 uM, replicate 1
# [12] = 48 h, 10 µM, compound concentration 10 uM, replicate 2
structure (smiles),measurement,setting,value
N#Cc1c(N)nc(SCc2csc(-c3ccc(Cl)cc3)n2)c(C#N)c1-c1ccc(OCCO)cc1 [CAPADENOSON],Population Apoptotic (%),[1],78%
same,Population Fragmented Nuclei (%),[1],25%
same,Population Healthy Nuclei (%),[1],65%
same,Population Hoechst High Intensity Objects (%),[1],5%
same,Population Membrane Permeable-Phenotype (%),[1],14%
same,Population Mitochondria Different-Phenotype (%),[1],4%
same,Population Mitotic Cells (%),[1],21%
same,Population Normal (%),[1],94%
same,Population Pyknosed Nuclei (%),[1],8%
same,Population Tubulin-Different-Phenotype (%),[1],10%
same,Total Cell Count,[1],236
same,Population Apoptotic (%),[2],80%
same,Population Fragmented Nuclei (%),[2],18%
same,Population Healthy Nuclei (%),[2],75%
same,Population Hoechst High Intensity Objects (%),[2],1%
same,Population Membrane Permeable-Phenotype (%),[2],5%
same,Population Mitochondria Different-Phenotype (%),[2],2%
same,Population Mitotic Cells (%),[2],20%
same,Population Normal (%),[2],98%
same,Population Pyknosed Nuclei (%),[2],6%
same,Population Tubulin-Different-Phenotype (%),[2],1%
same,Total Cell Count,[2],150
same,Population Apoptotic (%),[3],64%
same,Population Fragmented Nuclei (%),[3],35%
same,Population Healthy Nuclei (%),[3],40%
same,Population Hoechst High Intensity Objects (%),[3],5%
same,Population Membrane Permeable-Phenotype (%),[3],70%
same,Population Mitochondria Different-Phenotype (%),[3],37%
same,Population Mitotic Cells (%),[3],35%
same,Population Normal (%),[3],94%
same,Population Pyknosed Nuclei (%),[3],24%
same,Population Tubulin-Different-Phenotype (%),[3],65%
same,Total Cell Count,[3],255
same,Population Apoptotic (%),[4],68%
same,Population Fragmented Nuclei (%),[4],24%
same,Population Healthy Nuclei (%),[4],56%
same,Population Hoechst High Intensity Objects (%),[4],0%
same,Population Membrane Permeable-Phenotype (%),[4],49%
same,Population Mitochondria Different-Phenotype (%),[4],61%
same,Population Mitotic Cells (%),[4],31%
same,Population Normal (%),[4],99%
same,Population Pyknosed Nuclei (%),[4],18%
same,Population Tubulin-Different-Phenotype (%),[4],70%
same,Total Cell Count,[4],102
same,Population Apoptotic (%),[5],87%
same,Population Fragmented Nuclei (%),[5],23%
same,Population Healthy Nuclei (%),[5],64%
same,Population Hoechst High Intensity Objects (%),[5],3%
same,Population Membrane Permeable-Phenotype (%),[5],9%
same,Population Mitochondria Different-Phenotype (%),[5],4%
same,Population Mitotic Cells (%),[5],12%
same,Population Normal (%),[5],96%
same,Population Pyknosed Nuclei (%),[5],12%
same,Population Tubulin-Different-Phenotype (%),[5],6%
same,Total Cell Count,[5],263
same,Population Apoptotic (%),[6],61%
same,Population Fragmented Nuclei (%),[6],16%
same,Population Healthy Nuclei (%),[6],71%
same,Population Hoechst High Intensity Objects (%),[6],0%
same,Population Membrane Permeable-Phenotype (%),[6],5%
same,Population Mitochondria Different-Phenotype (%),[6],2%
same,Population Mitotic Cells (%),[6],38%
same,Population Normal (%),[6],99%
same,Population Tubulin-Different-Phenotype (%),[6],2%
same,Total Cell Count,[6],176
same,Population Apoptotic (%),[7],71%
same,Population Fragmented Nuclei (%),[7],36%
same,Population Healthy Nuclei (%),[7],37%
same,Population Hoechst High Intensity Objects (%),[7],5%
same,Population Membrane Permeable-Phenotype (%),[7],47%
same,Population Mitochondria Different-Phenotype (%),[7],38%
same,Population Mitotic Cells (%),[7],28%
same,Population Normal (%),[7],94%
same,Population Pyknosed Nuclei (%),[7],26%
same,Population Tubulin-Different-Phenotype (%),[7],47%
same,Total Cell Count,[7],253
same,Population Apoptotic (%),[8],69%
same,Population Fragmented Nuclei (%),[8],25%
same,Population Healthy Nuclei (%),[8],49%
same,Population Hoechst High Intensity Objects (%),[8],2%
same,Population Membrane Permeable-Phenotype (%),[8],34%
same,Population Mitochondria Different-Phenotype (%),[8],58%
same,Population Mitotic Cells (%),[8],30%
same,Population Normal (%),[8],97%
same,Population Pyknosed Nuclei (%),[8],24%
same,Population Tubulin-Different-Phenotype (%),[8],60%
same,Total Cell Count,[8],95
same,Population Apoptotic (%),[9],80%
same,Population Fragmented Nuclei (%),[9],23%
same,Population Healthy Nuclei (%),[9],67%
same,Population Hoechst High Intensity Objects (%),[9],3%
same,Population Membrane Permeable-Phenotype (%),[9],9%
same,Population Mitochondria Different-Phenotype (%),[9],6%
same,Population Mitotic Cells (%),[9],20%
same,Population Normal (%),[9],96%
same,Population Pyknosed Nuclei (%),[9],8%
same,Population Tubulin-Different-Phenotype (%),[9],6%
same,Total Cell Count,[9],355
same,Population Apoptotic (%),[10],84%
same,Population Fragmented Nuclei (%),[10],12%
same,Population Healthy Nuclei (%),[10],79%
same,Population Hoechst High Intensity Objects (%),[10],0%
same,Population Membrane Permeable-Phenotype (%),[10],6%
same,Population Mitochondria Different-Phenotype (%),[10],3%
same,Population Mitotic Cells (%),[10],15%
same,Population Normal (%),[10],99%
same,Population Tubulin-Different-Phenotype (%),[10],5%
same,Total Cell Count,[10],220
same,Population Apoptotic (%),[11],86%
same,Population Fragmented Nuclei (%),[11],44%
same,Population Healthy Nuclei (%),[11],30%
same,Population Hoechst High Intensity Objects (%),[11],5%
same,Population Membrane Permeable-Phenotype (%),[11],46%
same,Population Mitochondria Different-Phenotype (%),[11],31%
same,Population Mitotic Cells (%),[11],13%
same,Population Normal (%),[11],94%
same,Population Pyknosed Nuclei (%),[11],25%
same,Population Tubulin-Different-Phenotype (%),[11],37%
same,Total Cell Count,[11],285
same,Population Apoptotic (%),[12],66%
same,Population Fragmented Nuclei (%),[12],30%
same,Population Healthy Nuclei (%),[12],49%
same,Population Hoechst High Intensity Objects (%),[12],4%
same,Population Membrane Permeable-Phenotype (%),[12],45%
same,Population Mitochondria Different-Phenotype (%),[12],45%
same,Population Mitotic Cells (%),[12],33%
same,Population Normal (%),[12],95%
same,Population Pyknosed Nuclei (%),[12],20%
same,Population Tubulin-Different-Phenotype (%),[12],50%
same,Total Cell Count,[12],109
